Assay results as given in ChEMBL document CHEMBL1135390, “Inotropic activity of hydroindene amidinohydrazones” (2002).

Assays:
Cavia porcellus [1] = species on record: Cavia porcellus; test: Inotropic activity on cardiac frequency on spontaneously beating guinea pig right atria, (from basal frequency).; format: functional, Heart
Method in brief: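 Isolated guinea pig right atrium, beating spontaneously, in oxygenated (95% O2/5% CO2) Tyrode-type solution at 34 °C. Resting tension 1 g, 60 min equilibration. Rate recorded isometrically via force transducer. Cumulative concentrations 10^-7 to 5×10^-4 M added at 30 min intervals, from DMSO stock (1% DMSO final in bath). Expressed as % of pre-drug control. Mean of at least five experiments.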

Cavia porcellus [2] = species on record: Cavia porcellus; test: Inotropic activity on electrically driven isolated Guinea pig atria; format: functional
Method in brief: (§1)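 Isolated guinea pig left atrium paced at 1 Hz via bipolar platinum electrodes (1 ms pulses, twice threshold voltage), in oxygenated (95% O2/5% CO2) Tyrode-type solution at 34 °C. Resting tension 1 g, 60 min equilibration. Isometric contraction amplitude measured. Cumulative 10^-7 to 5×10^-4 M at 30 min intervals, 1% DMSO final. Expressed as % of pre-drug control. Mean of at least five experiments.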

Cavia porcellus [3] = species on record: Cavia porcellus; test: Inotropic activity on electrically driven isolated Guinea pig left atria, (from basal force).; format: functional; method in brief: as §1
[4] = Cavia porcellus, Heart, read-out: Emax
[5] = Cavia porcellus, read-out: Emax

In the case of COC(=O)/C=C/[C@H]1CCC2=C/C(=N/N=C(N)N)CC[C@@]21C, the Emax (Cavia porcellus [1]; [4]) was 13.2%, the “concentration at Emax” value (Cavia porcellus [2]) was 0.3 mM and the Emax (Cavia porcellus [3]; [5]) was -67%.

COC(=O)/C=C\[C@H]1CCC2=C/C(=N/N=C(N)N)CC[C@@]21C was tested, and the Emax (Cavia porcellus [1]; [4]) was -54%, the “concentration at Emax” value (Cavia porcellus [2]) was 0.3 mM and the Emax (Cavia porcellus [3]; [5]) was -76%.

For C[C@]12CC/C(=N\N=C(N)N)C[C@@]1(O)CC[C@@H]2/C=N/N=C(N)N, the Emax (Cavia porcellus [1]; [4]) was -15%, the “concentration at Emax” value (Cavia porcellus [2]) was 0.3 mM and the Emax (Cavia porcellus [3]; [5]) was -59%.

In the case of C[C@]12CC[C@H]3[C@@H](CC[C@]4(O)C[C@@H](O)CC[C@]34C=O)[C@@]1(O)CC[C@@H]2C1=CC(=O)OC1 [STROPHANTHIDIN], the Emax (Cavia porcellus [1]; [4]) was 80.4%, the “concentration at Emax” value (Cavia porcellus [2]) was 0.001 mM and the Emax (Cavia porcellus [3]; [5]) was 122%.

For C[C@]12CC/C(=N\N=C(N)N)C=C1CC[C@@H]2/C=C/[N+](=O)[O-], the Emax (Cavia porcellus [1]; [4]) was -1.7%, the “concentration at Emax” value (Cavia porcellus [2]) was 0.3 mM and the Emax (Cavia porcellus [3]; [5]) was 128%.

C[C@]12CC/C(=N\N=C(N)N)C=C1CC[C@@H]2/C=N/N=C(N)N (stereo in doubt; 3) showed an Emax (Cavia porcellus [1]) of -5.4% and an Emax (Cavia porcellus [3]) of 132%.

With C[C@]12CC/C(=N\N=C(N)N)C=C1CC[C@@H]2CN the Emax (Cavia porcellus [1]; [4]) was -16%, the “concentration at Emax” value (Cavia porcellus [2]) was 0.3 mM and the Emax (Cavia porcellus [3]; [5]) was 46%.

With C[C@]12CC/C(=N\N=C(N)N)C=C1CC[C@@H]2/C=N/N=C(N)N (stereo in doubt; 30) the Emax (Cavia porcellus [1]) was -5.1%, the “concentration at Emax” value (Cavia porcellus [2]) was 0.3 mM and the Emax (Cavia porcellus [3]) was 170%.

For C[C@H]1O[C@@H](O[C@H]2[C@@H](O)C[C@H](O[C@H]3[C@@H](O)C[C@H](O[C@H]4CC[C@@]5(C)[C@H](CC[C@@H]6[C@@H]5C[C@@H](O)[C@]5(C)[C@@H](C7=CC(=O)OC7)CC[C@]65O)C4)O[C@@H]3C)O[C@@H]2C)C[C@H](O)[C@@H]1O [DIGOXIN], the Emax (Cavia porcellus [1]; [4]) was -28.3%, the “concentration at Emax” value (Cavia porcellus [2]) was 0.001 mM and the Emax (Cavia porcellus [3]; [5]) was 103%.

With CC1=C2CC[C@H](/C=N/N=C(N)N)[C@@]2(C)CC/C1=N\N=C(N)N the Emax (Cavia porcellus [1]; [4]) was 4.2%, the “concentration at Emax” value (Cavia porcellus [2]) was 0.3 mM and the Emax (Cavia porcellus [3]; [5]) was 108%.

In the case of C[C@]12CC/C(=N\N=C(N)N)C=C1CC[C@@H]2CN1C(=O)c2ccccc2C1=O, the Emax (Cavia porcellus [1]; [4]) was -18%, the “concentration at Emax” value (Cavia porcellus [2]) was 0.1 mM and the Emax (Cavia porcellus [3]; [5]) was 86%.

For CC1=C2CC[C@@H](/C=N/N=C(N)N)[C@@]2(C)CC/C1=N\N=C(N)N, the Emax (Cavia porcellus [1]; [4]) was 33.7%, the “concentration at Emax” value (Cavia porcellus [2]) was 0.3 mM and the Emax (Cavia porcellus [3]; [5]) was 129%.

In the case of COC(=O)/C=C/[C@H]1CCC2=C(C)/C(=N/N=C(N)N)CC[C@@]21C, the Emax (Cavia porcellus [1]; [4]) was -0.2%, the “concentration at Emax” value (Cavia porcellus [2]) was 0.3 mM and the Emax (Cavia porcellus [3]; [5]) was -41%.

For C[C@]12CC/C(=N\N=C(N)N)C=C1CC[C@@H]2CO, the Emax (Cavia porcellus [1]; [4]) was 22%, the “concentration at Emax” value (Cavia porcellus [2]) was 0.3 mM and the Emax (Cavia porcellus [3]; [5]) was -47%.
